The IC50 is the concentration that inhibits the measured activity by half.

Among the data in ChEMBL document CHEMBL4837231, “Development of peptide epoxyketones as selective immunoproteasome inhibitors” (Eur J Med Chem, 2021) are IC50 and Ratio IC50 values, retold here.

Each structure is given as a SMILES string. Some results are limits rather than exact numbers.

Experiment [1] deals with T1, Proteasome subunit beta type-10 (Homo sapiens, UniProt P40306).
T1 sequence (P40306 whole entry): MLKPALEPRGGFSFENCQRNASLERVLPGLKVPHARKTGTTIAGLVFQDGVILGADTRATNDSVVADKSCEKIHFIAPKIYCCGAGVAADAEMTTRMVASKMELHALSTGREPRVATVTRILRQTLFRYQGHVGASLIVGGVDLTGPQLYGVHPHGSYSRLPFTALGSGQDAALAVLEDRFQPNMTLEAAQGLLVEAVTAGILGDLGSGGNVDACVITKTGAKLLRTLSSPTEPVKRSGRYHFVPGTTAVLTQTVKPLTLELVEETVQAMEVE
Kind of experiment: Inhibition of human trypsin-like activity of 20s proteasome beta 2i subunit using SUC-VGR-AMC as flurogenic substrate preincubated for 15 mins followed by substrate addition and measured after 1 hr by fluorescence assay. The essentials:
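Immunoproteasome derived from human PBMC, added at 1 μg/mL (pre-dilution) in 100 mM Tris-HCl pH 7.5. Compounds were diluted to a 10% DMSO solution. After 15 min preincubation at 25 °C, AMC substrate added (100 µM final) and incubated 1 h at 25 °C.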

The target of experiment [2] is T2, Proteasome Macropain subunit MB1 (Homo sapiens, UniProt P28074).
T2 sequence (P28074 whole entry): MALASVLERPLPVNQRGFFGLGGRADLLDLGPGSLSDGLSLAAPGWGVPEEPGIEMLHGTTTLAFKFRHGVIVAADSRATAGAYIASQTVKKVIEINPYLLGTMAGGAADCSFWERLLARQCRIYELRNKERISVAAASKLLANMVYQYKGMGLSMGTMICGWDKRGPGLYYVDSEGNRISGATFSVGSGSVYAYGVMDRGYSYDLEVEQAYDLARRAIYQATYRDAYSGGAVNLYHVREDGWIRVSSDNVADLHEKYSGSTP
Description: Inhibition of chymotrypsin-like activity of human 20s proteasome beta 5c subunit using suc-WLA-AMC as flurogenic substrate preincubated for 15 mins followed by substrate addition and measured after 1 hr by fluorescence assay. The essentials: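 Constitutive proteasome isolated from human hepatic cells, added at 40 μg/mL (pre-dilution) in 100 mM Tris-HCl pH 7.5. Compounds came from DMSO diluted in water (10% DMSO solution). Preincubated 15 min at 25 °C, then AMC substrate added (100 µM final) for 1 h at 25 °C. Fluorescence read at 355 nm excitation and 460 nm emission; IC50 from a variable-slope sigmoidal fit.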

The target in experiment [3] is T3, Proteasome subunit beta type-9 (Homo sapiens, UniProt P28065).
T3 sequence (P28065 whole entry): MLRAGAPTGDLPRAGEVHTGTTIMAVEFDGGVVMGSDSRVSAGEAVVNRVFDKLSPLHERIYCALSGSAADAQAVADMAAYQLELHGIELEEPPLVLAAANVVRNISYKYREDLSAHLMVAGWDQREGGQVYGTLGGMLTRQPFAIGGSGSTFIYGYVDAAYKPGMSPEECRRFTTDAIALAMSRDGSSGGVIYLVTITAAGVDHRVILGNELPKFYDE
Kind of experiment: Inhibition of human caspase-like activity of 20s proteasome beta 1i subunit using SUC-PAL-AMC as flurogenic substrate preincubated for 15 mins followed by substrate addition and measured after 1 hr by fluorescence assay. Put shortly:
(§1)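 Immunoproteasome derived from human PBMC, added at 1 μg/mL (pre-dilution) in 100 mM Tris-HCl pH 7.5. Compounds were diluted to a 10% DMSO solution. After 15 min preincubation at 25 °C, AMC substrate added (100 µM final) and incubated 1 h at 25 °C. Read at ex 355/em 460 nm; IC50 by sigmoidal variable-slope fitting.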

Experiment [4] deals with MM1.S. Kind of experiment: Antiproliferative activity against human MM1.S cells assessed as inhibition of cell proliferation after 72 hrs by MTS assay. It counts as functional, cell-based. Put shortly: (§2)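 Cells grown in RPMI-1640 with 10% FBS and penicillin/streptomycin at 37 °C, 5% CO2. Seeded per well at 5×10³ (RPMI-8226) or 3×10⁴ (MM.1S), then exposed 72 h to graded compound concentrations or 0.2% DMSO vehicle. MTS/PMS added for 2–4 h; absorbance at 490 nm minus 690 nm. Inhibition = (Acontrol−Asample)/Acontrol; IC50 by sigmoidal variable-slope regression.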
A general note: Tetrazolium assays rely on reduction of a dye to a coloured formazan, in cell work by metabolically active cells.

Experiment [5] has as its system RPMI-8226. Description: Antiproliferative activity against human RPMI-8226 cells assessed as inhibition of cell proliferation after 72 hrs by MTS assay. It counts as functional, cell-based. As to conditions: RPMI-8226, 72 h. The essentials: as §2
Experiment [6] addresses T4, Proteasome subunit beta type-8 (Homo sapiens, UniProt P28062).
T4 sequence (P28062 whole entry): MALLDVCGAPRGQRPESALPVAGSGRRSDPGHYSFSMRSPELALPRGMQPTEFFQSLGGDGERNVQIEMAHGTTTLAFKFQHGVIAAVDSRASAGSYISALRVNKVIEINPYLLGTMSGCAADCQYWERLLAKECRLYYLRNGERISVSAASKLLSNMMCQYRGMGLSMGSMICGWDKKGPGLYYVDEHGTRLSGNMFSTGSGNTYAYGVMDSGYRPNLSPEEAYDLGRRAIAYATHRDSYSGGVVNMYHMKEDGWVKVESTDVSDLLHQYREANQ
Description: Inhibition of human proteasome subunit beta-5i chymotrypsin like activity using SUC-ANW-AMC as flurogenic substrate preincubated for 15 mins followed by substrate addition and measured after 1 hr by fluorescence assay. Put shortly:
as §1

The nature of experiment [7]: Selectivity ratio of IC50 for chymotrypsin-like activity of human 20s proteasome beta 5c subunit to IC50 for human proteasome subunit beta-5i chymotrypsin like activity.
A short description of experiment [8]: Inhibition of 20s proteasome beta 5c subunit (unknown origin). Set-up: species or system Homo sapiens.

Turning to `COc1ccc(C[C@H](NC(=O)[C@@H](C)NC(=O)N2CC[C@H](OC)C2)C(=O)N[C@@H](Cc2ccccc2)C(=O)[C@@]2(C)CO2)cc1`, the half-maximal inhibitory concentration (IC50) in experiment [1] is more than 10 µM; in experiment [2], 606 nM; in experiment [3], 5.77 µM; in experiment [4], 1370 nM; in experiment [5] it was 1880 nM; in experiment [6] it was 25.1 nM. Moreover, the Ratio IC50 in experiment [7] stood at 24.1.

Consider `COc1ccc(C[C@H](NC(=O)[C@@H](C)NC(=O)N2CCC[C@H](OC)C2)C(=O)N[C@@H](Cc2ccccc2)C(=O)[C@@]2(C)CO2)cc1`, for which the IC50 was determined as 163 nM in experiment [2] and 37.7 nM in experiment [6]. The Ratio IC50 in experiment [7] turned out to be 4.3.

For `COc1ccc(C[C@H](NC(=O)[C@H](C)NC(=O)N2CCC(OC)C2)C(=O)N[C@@H](Cc2ccccc2)C(=O)[C@@]2(C)CO2)cc1` (stereo partly drawn), the concentration for half-maximal inhibition (IC50) in experiment [2] turned out to be 293 nM; in experiment [6] it was 56.8 nM. Moreover, in experiment [7], the Ratio IC50 stood at 5.2.

Take `COc1ccc(C[C@H](NC(=O)[C@@H](C)NC(=O)N2CCCC2)C(=O)N[C@@H](Cc2ccccc2)C(=O)[C@@]2(C)CO2)cc1`: the results for the IC50 in experiment [2] and in experiment [6] were 1330 nM and 62.9 nM, respectively. Moreover, the Ratio IC50 in experiment [7] turned out to be 21.2.

Turning to `COc1ccc(C[C@H](NC(=O)[C@@H](C)NC(=O)N2CCc3ccccc3C2)C(=O)N[C@@H](Cc2ccccc2)C(=O)[C@@]2(C)CO2)cc1`, the concentration for half-maximal inhibition (IC50) in experiment [2] was 959 nM; in experiment [6] it was 80.7 nM. Further, in experiment [7], the Ratio IC50 was 11.9.

Turning to `COc1ccc(C[C@H](NC(=O)[C@H](C)NC(=O)CN2CCOCC2)C(=O)N[C@@H](Cc2ccccc2)C(=O)[C@@]2(C)CO2)cc1`, the figures for the IC50 in experiment [8] and in experiment [5] were 422 nM and 680 nM, respectively.

As to `COc1ccc(C[C@H](NC(=O)[C@@H](C)NC(=O)N2CCC(OC)C2)C(=O)N[C@@H](Cc2ccccc2)C(=O)[C@@]2(C)CO2)cc1` (stereo partly drawn), the 50% inhibitory concentration (IC50) turned out to be 1110 nM in experiment [2] and 44.5 nM in experiment [6]. Also, the Ratio IC50 in experiment [7] worked out at 24.8.

For the molecule `C[C@@H](NC(=O)N1CCC(NC(=O)c2nccs2)CC1)C(=O)N[C@@H](Cc1c[nH]c2ccccc12)C(=O)N[C@@H](Cc1ccccc1)C(=O)[C@@]1(C)CO1`, the concentration for half-maximal inhibition (IC50) in experiment [2] is 468 nM; in experiment [6], 323 nM. The Ratio IC50 in experiment [7] stood at 1.5.

For `C[C@H](NC(=O)N1CCC(NC(=O)c2nccs2)CC1)C(=O)N[C@@H](Cc1c[nH]c2ccccc12)C(=O)N[C@@H](Cc1ccccc1)C(=O)[C@@]1(C)CO1`, the half-maximal inhibitory concentration (IC50) is more than 10 µM in experiment [1]; 25.6 nM in experiment [2]; 0.154 µM in experiment [3]; 110 nM in experiment [4]; 110 nM in experiment [5]; 21.1 nM in experiment [6]. Besides, the Ratio IC50 in experiment [7] was found to be 1.2.

On to `COc1ccc(C[C@H](NC(=O)[C@@H](C)NC(=O)N2CCC[C@@H](OC)C2)C(=O)N[C@@H](Cc2ccccc2)C(=O)[C@@]2(C)CO2)cc1`, for which the half-inhibitory concentration (IC50) is more than 10 µM in experiment [1]; 244 nM in experiment [2]; 4.27 µM in experiment [3]; 220 nM in experiment [4]; 680 nM in experiment [5]; 29.9 nM in experiment [6]. In experiment [7], the Ratio IC50 was 8.2.

Consider `COc1ccc(C[C@H](NC(=O)[C@@H](C)NC(=O)N2CCC(OC)CC2)C(=O)N[C@@H](Cc2ccccc2)C(=O)[C@@]2(C)CO2)cc1`, for which the IC50 is more than 10 µM in experiment [1]; 647 nM in experiment [2]; more than 10 µM in experiment [3]; 1790 nM in experiment [4]; 1920 nM in experiment [5]; 26 nM in experiment [6]. Also, the Ratio IC50 in experiment [7] came to 24.9.

As for `COc1ccc(C[C@H](NC(=O)[C@@H](C)NC(=O)N2CC[C@@H](OC)C2)C(=O)N[C@@H](Cc2ccccc2)C(=O)[C@@]2(C)CO2)cc1`, the IC50 in experiment [2] turned out to be 1480 nM; in experiment [6] it was 66 nM. Moreover, the Ratio IC50 in experiment [7] is 22.5.

As to `COc1ccc(C[C@H](NC(=O)[C@H](C)NC(=O)N2CCC(NC(=O)c3nccs3)CC2)C(=O)N[C@@H](CC2CCCCC2)C(=O)[C@@]2(C)CO2)cc1`, the half-maximal inhibitory concentration (IC50) amounted to 245 nM in experiment [2] and 129 nM in experiment [6]. The Ratio IC50 in experiment [7] was 1.9.

With `COc1ccc(C[C@H](NC(=O)[C@@H](C)NC(=O)N2CCC(NC(=O)c3nccs3)CC2)C(=O)N[C@@H](CC2CCCCC2)C(=O)[C@@]2(C)CO2)cc1`, the IC50 came to 2710 nM in experiment [2] and 718 nM in experiment [6]. In experiment [7], the Ratio IC50 was 3.8.

As for `COc1ccc(C[C@H](NC(=O)[C@@H](C)NC(=O)n2c3ccccc3c3ccccc32)C(=O)N[C@@H](Cc2ccccc2)C(=O)[C@@]2(C)CO2)cc1`, the IC50 in experiment [2] stood at 71.7 nM; in experiment [6], 38.2 nM. Besides, the Ratio IC50 in experiment [7] came to 1.9.

For `COc1ccc(C[C@H](NC(=O)[C@H](C)NC(=O)N2CCCC2)C(=O)N[C@@H](Cc2ccccc2)C(=O)[C@@]2(C)CO2)cc1`, the results for the IC50 in experiment [2] and in experiment [6] were 498 nM and 246 nM, respectively. Further, the Ratio IC50 in experiment [7] stood at 2.

For `COc1ccc(C[C@H](NC(=O)[C@H](C)NC(=O)N2CCC(OC)CC2)C(=O)N[C@@H](Cc2ccccc2)C(=O)[C@@]2(C)CO2)cc1`, the IC50 in experiment [2] was 74 nM; in experiment [6], 18.9 nM. For the same molecule, the Ratio IC50 in experiment [7] came out at 3.9.

As to `C[C@H](NC(=O)N1CCC(NC(=O)c2nccs2)CC1)C(=O)N[C@@H](Cc1c[nH]c2ccccc12)C(=O)N[C@@H](CC1CCCCC1)C(=O)[C@@]1(C)CO1`, the IC50 in experiment [2] amounted to 216 nM; in experiment [6] it was 245 nM. Further, the Ratio IC50 in experiment [7] worked out at 0.9.

For the molecule `C[C@@H](NC(=O)N1CCC(NC(=O)c2nccs2)CC1)C(=O)N[C@@H](Cc1c[nH]c2ccccc12)C(=O)N[C@@H](CC1CCCCC1)C(=O)[C@@]1(C)CO1`, the IC50 in experiment [2] is 1080 nM; in experiment [6], 719 nM. For the same molecule, the Ratio IC50 in experiment [7] was determined as 1.5.

Turning to `COc1ccc(C[C@H](NC(=O)[C@H](C)NC(=O)N2CCc3ccccc3C2)C(=O)N[C@@H](Cc2ccccc2)C(=O)[C@@]2(C)CO2)cc1`, the half-inhibitory concentration (IC50) in experiment [2] stood at 69.7 nM; in experiment [6], 37.8 nM. Moreover, in experiment [7], the Ratio IC50 was found to be 1.8.

As to `COc1ccc(C[C@H](NC(=O)[C@H](C)NC(=O)n2c3ccccc3c3ccccc32)C(=O)N[C@@H](Cc2ccccc2)C(=O)[C@@]2(C)CO2)cc1`, the 50% inhibitory concentration (IC50) was found to be 35.5 nM in experiment [2] and 61 nM in experiment [6]. Besides, the Ratio IC50 in experiment [7] turned out to be 0.6.
